# ChEMBL document CHEMBL2331132, “Synthesis, evaluation and absolute configuration assignment of novel dihydropyrimidin-2-ones as picomolar sodium iodide symporter inhibitors” (Eur J Med Chem, 2013)
# pIC50: −log10 of the molar value.
# Test system: FRTL-5
# Assay: Cytotoxicity against rat FRTL5 cells at 1 uM after 24 hrs by MTT assay
# Format: cell-based
# Details: frtl-5, 24 h
# Procedure, shortened: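 Rat FRTL5 thyroid cells at about 50% confluence, given a single compound concentration for 24 h. MTT added (1.2 mg/mL), then 3 h at 37 °C and absorbance read at 570 nm to score viability. Ouabain run as assay control at eight concentrations.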
row,Structure (SMILES),Activity
1,COc1ccc(COC(=O)C2=C(C)N(C)C(=O)NC2c2ccco2)cc1OC (configuration not stated),Non-toxic
2,COc1ccc(COC(=O)C2=C(C)N(C)C(=O)NC2c2ccco2)cc1 (configuration not stated),Non-toxic
3,COc1ccc(COC(=O)C2=C(C)NC(=O)NC2c2ccco2)cc1 (configuration not stated),Non-toxic
4,COc1ccc(COC(=O)C2=C(C)NC(=O)NC2c2ccco2)cc1OC (configuration not stated),Non-toxic
5,CC1=C(C(=O)OCc2ccc3c(c2)OCO3)C(c2ccco2)NC(=O)N1C (configuration not stated),Non-toxic
6,CC1=C(C(=O)OCc2ccc3c(c2)OCO3)C(c2ccco2)N(C)C(=O)N1C (configuration not stated),Non-toxic
7,COc1cccc(COC(=O)C2=C(C)N(C)C(=O)N(C)C2c2ccco2)c1 (configuration not stated),Non-toxic
8,COc1ccc(COC(=O)C2=C(C)N(C)C(=O)N(C)C2c2ccco2)cc1 (configuration not stated),Non-toxic
9,CC1=C(C(=O)OCc2ccc3c(c2)OCO3)C(c2ccco2)NC(=O)N1 (configuration not stated),Non-toxic
10,COc1cccc(COC(=O)C2=C(C)NC(=O)NC2c2ccco2)c1 (configuration not stated),Non-toxic
11,COc1ccc(COC(=O)C2=C(C)N(C)C(=O)N(C)C2c2ccco2)cc1OC (configuration not stated),Non-toxic
12,COc1cccc(COC(=O)C2=C(C)N(C)C(=O)NC2c2ccco2)c1 (configuration not stated),Non-toxic

# Target: T1, Sodium/iodide cotransporter (Rattus norvegicus, UniProt Q63008)
# T1 sequence (Q63008 whole entry): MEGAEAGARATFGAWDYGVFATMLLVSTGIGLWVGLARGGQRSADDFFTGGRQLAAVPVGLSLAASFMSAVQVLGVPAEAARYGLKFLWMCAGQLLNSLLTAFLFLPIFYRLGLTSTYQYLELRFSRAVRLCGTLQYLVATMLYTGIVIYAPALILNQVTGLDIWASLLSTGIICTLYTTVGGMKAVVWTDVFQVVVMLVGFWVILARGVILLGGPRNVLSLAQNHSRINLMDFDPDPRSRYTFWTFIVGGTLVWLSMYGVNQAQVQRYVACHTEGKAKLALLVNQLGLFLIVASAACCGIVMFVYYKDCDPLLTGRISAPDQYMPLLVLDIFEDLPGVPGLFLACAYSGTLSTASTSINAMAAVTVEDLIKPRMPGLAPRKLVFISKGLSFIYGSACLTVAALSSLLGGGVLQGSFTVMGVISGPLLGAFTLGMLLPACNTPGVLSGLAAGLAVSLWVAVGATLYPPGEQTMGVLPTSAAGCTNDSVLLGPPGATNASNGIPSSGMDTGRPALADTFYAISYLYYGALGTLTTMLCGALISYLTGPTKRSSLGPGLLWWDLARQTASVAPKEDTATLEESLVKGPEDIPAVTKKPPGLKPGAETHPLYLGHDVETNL
# Assay: inhibition of sodium iodide symporter in rat FRTL5 cells after 1 hr by arsenic/cerium titration assay
# Format: cell-based, FRTL-5
# Details: not given
# Procedure, shortened: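 Iodide entrapment measured in FRTL5 cells after 1 h incubation at 20 ± 1 °C. Supernatant removed, then cellular iodide read at once by a modified non-radioactive As/Ce Sandell–Kolthoff reaction against iodide standards. DMSO stocks 20 mM; NaClO₄ and a reference inhibitor on every plate as controls. Racemates tested. IC₅₀ from a four-parameter Hill fit, averaged over ≥2 independent experiments.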
row,pIC50,Structure (SMILES)
1,4.85,COc1ccc(COC(=O)C2=C(C)NC(=O)N[C@H]2c2ccco2)cc1
2,6.00,COc1ccc(COC(=O)C2=C(C)N(C)C(=O)NC2c2ccco2)cc1OC (configuration not stated)
3,7.05,COc1ccc(COC(=O)C2=C(C)NC(=O)NC2c2ccccc2)cc1 (configuration not stated)
4,6.40,COc1ccc(COC(=O)C2=C(C)NC(=O)NC2c2ccco2)cc1OC (configuration not stated)
5,7.15,COc1ccc(COC(=O)C2=C(C)NC(=O)N[C@@H]2c2ccccc2)cc1
6,6.20,CC1=C(C(=O)OCc2ccc3c(c2)OCO3)[C@H](c2ccco2)N(C)C(=O)N1C
7,5.82,COc1ccc(COC(=O)C2=C(C)NC(=O)N[C@H]2c2ccccc2)cc1
8,9.15,CC1=C(C(=O)OCc2ccc3c(c2)OCO3)[C@@H](c2ccco2)N(C)C(=O)N1C
9,7.19,COc1ccc(COC(=O)C2=C(C)N(C)C(=O)N(C)C2c2ccco2)cc1OC (configuration not stated)
10,6.20,COc1ccc(COC(=O)C2=C(C)NC(=O)N[C@@H]2c2ccco2)cc1
